The test system of test [1] is Mycolicibacterium smegmatis. As to the kind of experiment: Antibacterial activity against Mycobacterium smegmatis mc2 155 assessed as bacterial growth inhibition incubated for 48 hrs Alamar blue staining based assay. The class given is functional. In a few lines:
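Culture grown 48 h at 37 °C, shaken in 7H9 with 0.2% glucose, 0.2% glycerol and 0.05% tyloxapol, then diluted to OD600 0.005. Added 1:1 to 2-fold serial dilutions, final 128 to 0.5 μg/mL. Rifampicin control. Static 48 h at 37 °C, then Alamar Blue for 24 h more. Wells staying blue by eye counted as inhibitory.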

The next test concerns Micrococcus luteus. As to the kind of experiment: Antibacterial activity against Micrococcus luteus NRRL B-1018 assessed as inhibition of bacterial growth incubated for 16 hrs by broth micro dilution analysis. The test is classed as functional. A digest of the protocol:
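Broth microdilution in LB, triplicate. Overnight culture diluted 5000-fold; 100 μL added to 100 μL LB holding 2-fold serial dilutions, final 128 to 0.5 μg/mL. Rifampicin control. Static incubation at 37 °C for 16 h. MIC taken as the lowest concentration with no visible growth.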

Test [2] addresses ATP-dependent Clp protease ATP-binding subunit ClpC1 (Mycobacterium tuberculosis) (UniProt P9WPC9). As to the kind of experiment: Induction of Mycobacterium tuberculosis H37Rv CIpc1 ATPase activity expressed in Escherichia coli BL21 (DE3) cells at 10 uM incubated for 1 hr by Biomol Green Reagent based assay. In a few lines:
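His-tagged ClpC1, cloned from H37Rv DNA into pET28c and purified by Ni-NTA. Assay in 100 mM Tris, 200 mM KCl, 8 mM MgCl2, pH 7.5, with 1 μM ClpC1 and 100 μM ATP. Compound in DMSO at 0.1, 1.0 and 10 μM final. Incubated 1 h at 37 °C. Released phosphate detected with BIOMOL Green at OD620. Three independent experiments.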

Test [3] relates to Mycobacterium tuberculosis. As to the kind of experiment: Antimycobacterial activity against Mycobacterium tuberculosis H37Rv assessed as bacterial growth inhibition incubated for 6 days by Alamar blue staining based assay. Conditions: 144 h, time 6 day. The class given is functional. A digest of the protocol:
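Strains passaged at 37 °C in 7H9 with OADC, 0.2% glycerol and 0.02% tyloxapol to OD600 0.5–0.7, then diluted to OD600 0.005. Final test range 5 to 0.009 μg/mL. Rifampicin control. Incubated 6 days at 37 °C with 5% CO2. Tween 80 and Alamar Blue then added for 24 h. Absorbance read at 570 nm, normalized to 600 nm.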

In test [4] the test system is Mycobacterium tuberculosis. Briefly: Induction of Mycobacterium tuberculosis CIpc1/P1/P2 proteolytic activity at 0.1 to 10 uM incubated upto 45 mins by FITC-casein fluorescence based assay. Conditions: dose 0.1-10 µM. In a few lines: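 FITC-casein 0.3 μM degraded by 1 μM ClpC1 with 2 μM ClpP1/P2 and 2 mM ATP. Buffer 100 mM Tris, 200 mM KCl, 8 mM MgCl2, pH 7.5. Compound in DMSO at 0.1, 1.0 and 10 μM. Change in fluorescence tracked relative to initial, which was set to 100. Triplicate.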

Values after ≈ are worked out from the molar mass of the structure shown. Active and inactive are the calls of the source. The calls are words filed in the database; no cut-off is given here.

For 1 compound, MIC and Activity results are on record in ChEMBL document CHEMBL5214894, “Biosynthetic Interrogation of Soil Metagenomes Reveals Metamarin, an Uncommon Cyclomarin Congener with Activity against Mycobacterium tuberculosis” (J Nat Prod, 2021).

Sequence of ATP-dependent Clp protease ATP-binding subunit ClpC1 (Mycobacterium tuberculosis) (P9WPC9 whole entry): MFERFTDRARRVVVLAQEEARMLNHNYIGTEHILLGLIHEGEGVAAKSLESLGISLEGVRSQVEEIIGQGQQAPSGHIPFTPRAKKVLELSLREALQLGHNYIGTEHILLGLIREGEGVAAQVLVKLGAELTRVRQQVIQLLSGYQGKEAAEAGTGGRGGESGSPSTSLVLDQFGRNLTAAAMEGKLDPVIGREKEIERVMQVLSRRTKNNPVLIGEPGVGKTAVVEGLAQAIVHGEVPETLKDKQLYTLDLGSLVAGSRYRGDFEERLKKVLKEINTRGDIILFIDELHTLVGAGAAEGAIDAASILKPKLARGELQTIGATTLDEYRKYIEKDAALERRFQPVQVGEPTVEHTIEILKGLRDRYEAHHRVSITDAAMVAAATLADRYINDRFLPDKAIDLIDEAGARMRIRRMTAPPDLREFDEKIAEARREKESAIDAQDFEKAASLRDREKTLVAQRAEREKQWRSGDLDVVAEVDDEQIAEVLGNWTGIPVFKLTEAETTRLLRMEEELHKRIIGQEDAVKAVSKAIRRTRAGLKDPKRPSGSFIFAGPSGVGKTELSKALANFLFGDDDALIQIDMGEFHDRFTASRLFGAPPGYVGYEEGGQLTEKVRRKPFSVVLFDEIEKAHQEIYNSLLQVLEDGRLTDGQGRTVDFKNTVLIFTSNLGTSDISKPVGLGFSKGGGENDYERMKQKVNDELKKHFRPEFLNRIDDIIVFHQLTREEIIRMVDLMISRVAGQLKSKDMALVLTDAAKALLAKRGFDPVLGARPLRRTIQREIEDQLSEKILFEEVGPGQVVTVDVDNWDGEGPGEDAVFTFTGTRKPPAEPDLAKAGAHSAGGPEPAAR

With `C=CC(C)(C)n1cc(C(O)C2NC(=O)[C@H](C(C)C)NC(=O)[C@H](CC(C)C)N(C)C(=O)[C@H](C(C)C)NC(=O)C(C(OC)c3ccccc3)NC(=O)[C@H](C(C)C)NC(=O)C(CC(C)CO)N(C)C2=O)c2ccccc21` (stereo not given in full), the MIC in test [1] worked out at 16 µg/mL (≈ 15.8 µM); with Micrococcus luteus, 8 µg/mL (≈ 7.88 µM); in test [3] it was 0.16 µg/mL (≈ 0.158 µM). Besides, the result in test [2] and in test [4] was Active.
